# Data as given in ChEMBL document CHEMBL1144889 (J Med Chem, 2003).
# Calls of active or inactive are those of the source. No cut-off for these calls is given here.
# Key:
# [1] = target: T1, Glucocorticoid receptor (Homo sapiens) (UniProt P04150); assay: Transcriptional activation in CV-1 cells expressing human glucocorticoid receptor compared to Dexamethasone; assay type: functional, cell-based
# T1 sequence (whole entry): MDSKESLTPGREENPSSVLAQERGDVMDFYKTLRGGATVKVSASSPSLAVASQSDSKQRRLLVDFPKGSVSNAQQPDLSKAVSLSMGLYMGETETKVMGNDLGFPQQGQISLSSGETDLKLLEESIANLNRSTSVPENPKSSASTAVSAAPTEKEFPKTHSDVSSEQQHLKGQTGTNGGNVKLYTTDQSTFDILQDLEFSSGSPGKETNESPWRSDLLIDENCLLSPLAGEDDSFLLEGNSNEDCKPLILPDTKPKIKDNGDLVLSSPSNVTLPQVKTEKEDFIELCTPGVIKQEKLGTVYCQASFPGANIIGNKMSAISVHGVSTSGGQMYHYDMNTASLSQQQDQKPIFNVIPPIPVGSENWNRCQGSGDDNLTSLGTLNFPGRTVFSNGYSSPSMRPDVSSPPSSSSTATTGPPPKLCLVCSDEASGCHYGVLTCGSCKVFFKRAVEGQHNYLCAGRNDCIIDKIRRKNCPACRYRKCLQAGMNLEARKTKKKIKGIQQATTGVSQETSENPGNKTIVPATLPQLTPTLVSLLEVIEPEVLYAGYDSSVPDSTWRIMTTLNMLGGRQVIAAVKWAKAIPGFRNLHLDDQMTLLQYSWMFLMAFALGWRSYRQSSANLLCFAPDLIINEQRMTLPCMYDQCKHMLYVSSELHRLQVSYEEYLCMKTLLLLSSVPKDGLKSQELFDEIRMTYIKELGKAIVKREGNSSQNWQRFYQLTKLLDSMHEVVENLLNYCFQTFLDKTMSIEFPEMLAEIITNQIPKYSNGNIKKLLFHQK
# Outline: (§1)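 GRE activation co-transfection in CV-1 cells: hGR receptor plasmid plus a luciferase reporter driven by part of the MMTV promoter (four GRE sites, no known AP-1 or NFκB affinity). Full seven-point, half-log concentration-response curves run in triplicate. EC50 is the concentration at half-maximal response; efficacy is given as % of the dexamethasone maximal response.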
# [2] = target: T2, Glucocorticoid receptor (Homo sapiens, UniProt P04150); assay: Transcriptional repression in HepG2 cells expressing human glucocorticoid receptor; - = low efficacy or a functional efficacy <20%; assay type: cell-based
# T2 sequence (P04150 whole entry): T1 sequence (whole entry)
# Outline: (§2)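 Cotransfection in HepG2 cells with a luciferase reporter under an E-selectin promoter carrying one NFκB and one AP-1 site. Readout is repression of transcription. Seven-point half-log concentration-response curves. EC50 taken at half-maximal response. Efficacy expressed as % of the dexamethasone maximum. Mean of two experiments in triplicate, single run, or ≥3 experiments.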
# [3] = target: T2, Glucocorticoid receptor; assay: Transcriptional activation in CV-1 cells expressing human glucocorticoid receptor; - = low efficacy or a functional efficacy <20%; assay type: cell-based
# Outline: (§3)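 Cotransfection of an hGR receptor plasmid with a luciferase reporter driven by the MMTV promoter (four GREs) in CV-1 cells. Seven-point half-log concentration-response curves. EC50 taken as half-maximal response. Efficacy expressed as % of the dexamethasone maximum. Mean of two experiments in triplicate, single triplicate run, or ≥3 experiments in triplicate.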
# [4] = target: T2, Glucocorticoid receptor; assay: Binding affinity towards human glucocorticoid receptor (GR) was determined using [3H]dexamethasone as radioligand in […] cells; assay type: cell-based
# [5] = target: T2, Glucocorticoid receptor; assay: Transcriptional activation in CV-1 cells expressing human glucocorticoid receptor; - = low efficacy or a functional efficacy <5%; assay type: cell-based; outline: as §3
# [6] = target: T2, Glucocorticoid receptor; assay: Transcriptional repression in HepG2 cells expressing human glucocorticoid receptor; assay type: functional, cell-based
# [7] = target: T3, Progesterone receptor (Homo sapiens, UniProt P06401); assay: Displacement of [3H]progesterone from human Progesterone receptor A; - = low efficacy or functional efficacy <20%
# T3 sequence (P06401 whole entry): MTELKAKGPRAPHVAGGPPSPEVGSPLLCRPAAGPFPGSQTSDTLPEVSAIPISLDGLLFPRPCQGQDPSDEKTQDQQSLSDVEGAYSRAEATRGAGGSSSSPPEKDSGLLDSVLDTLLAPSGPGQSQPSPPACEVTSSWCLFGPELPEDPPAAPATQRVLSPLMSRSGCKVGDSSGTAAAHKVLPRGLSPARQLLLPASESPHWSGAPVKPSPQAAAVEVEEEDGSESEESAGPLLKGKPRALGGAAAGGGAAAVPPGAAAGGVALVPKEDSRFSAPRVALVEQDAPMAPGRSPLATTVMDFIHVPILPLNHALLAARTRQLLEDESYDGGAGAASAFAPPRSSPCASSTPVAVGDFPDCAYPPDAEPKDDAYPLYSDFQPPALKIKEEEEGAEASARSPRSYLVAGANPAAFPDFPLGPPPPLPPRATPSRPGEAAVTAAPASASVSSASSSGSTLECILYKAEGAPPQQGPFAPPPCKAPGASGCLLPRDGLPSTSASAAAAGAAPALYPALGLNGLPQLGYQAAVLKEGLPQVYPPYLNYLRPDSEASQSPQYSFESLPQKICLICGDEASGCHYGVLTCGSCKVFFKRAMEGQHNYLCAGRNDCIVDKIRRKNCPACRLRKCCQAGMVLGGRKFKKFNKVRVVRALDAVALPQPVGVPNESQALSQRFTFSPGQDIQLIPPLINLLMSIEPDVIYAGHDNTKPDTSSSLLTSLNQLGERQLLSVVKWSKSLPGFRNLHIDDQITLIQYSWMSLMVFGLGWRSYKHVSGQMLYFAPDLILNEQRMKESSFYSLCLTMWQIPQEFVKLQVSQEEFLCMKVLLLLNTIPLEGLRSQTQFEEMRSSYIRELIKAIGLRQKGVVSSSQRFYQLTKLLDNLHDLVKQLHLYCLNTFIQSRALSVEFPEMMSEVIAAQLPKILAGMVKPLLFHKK
# Outline: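 Human PR-A expressed from baculovirus in Sf21 cells, cytosol about 40 µg protein. Incubated with about 0.8 nM [3H]progesterone overnight at 4 °C in Tris/EDTA/glycerol/DTT/molybdate buffer, pH 7.6. Nonspecific binding taken with 1 µM unlabeled progesterone. Hydroxyapatite capture, scintillation counting. IC50 from Hill analysis, Ki from Cheng-Prusoff.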
# [8] = target: T1, Glucocorticoid receptor (Homo sapiens); assay: Transcriptional repression in HepG2 cells expressing human glucocorticoid receptor compared to Dexamethasone; - = low efficacy or a functional efficacy <5%; assay type: cell-based
# Outline: (§4)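 Repression co-transfection in HepG2 cells: luciferase reporter under an E-selectin promoter carrying one NFκB and one AP-1 binding site. Full seven-point, half-log concentration-response curves run in triplicate. EC50 is the concentration at half-maximal response; maximal efficacy is given as % of the dexamethasone maximal response.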
# [9] = target: T1, Glucocorticoid receptor (Homo sapiens); assay: Transcriptional activation in CV-1 cells expressing human glucocorticoid receptor compared to Dexamethasone; - = low efficacy or a functional efficacy <5%; assay type: cell-based; outline: as §1
# [10] = target: T2, Glucocorticoid receptor; assay: Transcriptional repression in HepG2 cells expressing human glucocorticoid receptor; - = low efficacy or a functional efficacy <5%; assay type: cell-based; outline: as §2
# [11] = target: T1, Glucocorticoid receptor (Homo sapiens); assay: Transcriptional repression in HepG2 cells expressing human glucocorticoid receptor compared to Dexamethasone; - = low efficacy or a functional efficacy <20%; assay type: cell-based; outline: as §4
# [12] = target: T1, Glucocorticoid receptor (Homo sapiens); assay: Transcriptional activation in CV-1 cells expressing human glucocorticoid receptor compared to Dexamethasone; - = low efficacy or a functional efficacy <20%; assay type: cell-based; outline: as §1
SMILES,Efficacy [1],EC50 [2],EC50 [3],Ki [4],EC50 [5],also measured
C=CCC1Oc2cccc(OCC)c2-c2ccc3c(c21)C(C)=CC(C)(C)N3 (configuration not stated),0%,Not Active,Not Active,65 nM,,
C=CCC1Oc2cccc(COC)c2-c2ccc3c(c21)C(C)=CC(C)(C)N3 (configuration not stated),5%,,,,Not Active,EC50 [6]: 305 nM
C=CCC1Oc2ccc(OCC)c(OC)c2-c2ccc3c(c21)C(C)=CC(C)(C)N3 (configuration not stated),,Not Active,,,,Ki [7]: Not Active
C=CCC1Oc2cccc(CN)c2-c2ccc3c(c21)C(C)=CC(C)(C)N3 (configuration not stated),7%,,,140 nM,Not Active,EC50 [6]: 467 nM
C=CCC1Oc2cccc(C(=O)OC)c2-c2ccc3c(c21)C(C)=CC(C)(C)N3 (configuration not stated),,,,400 nM,Not Active,Efficacy [8]: inactive; Efficacy [9]: inactive; EC50 [10]: Not Active
C=CCOc1cccc2c1-c1ccc3c(c1C(CC=C)O2)C(C)=CC(C)(C)N3 (configuration not stated),0%,Not Active,Not Active,88 nM,,
C=CCC1Oc2cccc(OCC3CC3)c2-c2ccc3c(c21)C(C)=CC(C)(C)N3 (configuration not stated),,Not Active,Not Active,2100 nM,,Efficacy [11]: inactive; Efficacy [12]: inactive
C=CCC1Oc2cccc(OCc3ccccc3)c2-c2ccc3c(c21)C(C)=CC(C)(C)N3 (configuration not stated),,Not Active,Not Active,6000 nM,,Efficacy [11]: inactive; Efficacy [12]: inactive
